Measured values taken from ChEMBL document CHEMBL1135476, “Synthesis and structure-activity relationship study of potent trypanocidal thio semicarbazone inhibitors of the trypanosomal cysteine protease cruzain” (J Med Chem, 2002).

Tests used:
Cruzipain = Cruzipain (Trypanosoma cruzi, UniProt P25779); test: Inhibitory activity against Trypanosoma cruzi cathepsin L-like protease (cruzain) was determined using purified recombinant protein
Outline: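 Purified recombinant cruzain (1 nM) preincubated 5 min at room temperature with inhibitor (20-50000 nM; seven concentrations) in 100 mM sodium acetate, 5 mM DTT, pH 5.50. DMSO 0.7% in assay. IC50 read graphically from linear portion of inhibition vs log[I], at least two points in linear range.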

Trypanosoma cruzi [1] = test: Tested for the trypanocidal property against infected host cells (Trypanosoma cruzi) using a cell culture assay.; format: functional
Outline: (§1)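 Irradiated (5000 rad) J774 macrophages were plated 24 h before infection with ~10^6 T. cruzi Y-strain trypomastigotes per well; the trypomastigotes came from BESM cell culture supernatants. Parasites were removed at 2 h, then compound was given at 10 μM (stocks 10 mM in DMSO) in RPMI-1640 with FCS at 37 °C, 5% CO2, refreshed every 48 h. DMSO blank served as control. Cultures were followed by phase microscopy for up to […], scoring intracellular cycle duration and host-cell survival and toxicity.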

Trypanosoma cruzi [2] = test: Trypanocidal activity in infected host cells; format: functional; outline: as §1
Trypanosoma cruzi [3] = test: Tested for the trypanocidal property against infected host cells (Trypanosoma cruzi) using a cell culture assay; format: functional; outline: as §1

Chain of Cruzipain (P25779 whole entry): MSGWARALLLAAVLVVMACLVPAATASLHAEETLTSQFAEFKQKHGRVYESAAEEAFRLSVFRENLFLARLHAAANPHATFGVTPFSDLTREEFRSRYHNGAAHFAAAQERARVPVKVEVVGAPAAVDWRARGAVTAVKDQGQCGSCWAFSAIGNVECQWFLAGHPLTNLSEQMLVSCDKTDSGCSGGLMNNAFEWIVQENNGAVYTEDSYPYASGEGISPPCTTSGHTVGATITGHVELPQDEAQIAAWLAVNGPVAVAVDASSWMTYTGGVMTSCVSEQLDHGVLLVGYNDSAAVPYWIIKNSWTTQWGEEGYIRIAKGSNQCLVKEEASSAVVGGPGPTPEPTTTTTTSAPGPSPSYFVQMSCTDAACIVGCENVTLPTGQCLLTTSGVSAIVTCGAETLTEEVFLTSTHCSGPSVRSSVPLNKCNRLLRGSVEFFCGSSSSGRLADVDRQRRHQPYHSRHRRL

Compound | IC50 (Cruzipain) [nM] | other results
CC/C(=N\N=C(\N)S)c1cccc(Br)c1 | – | Cell survived (Trypanosoma cruzi [1]): >46 days
NC(=S)N1CCC(c2cccc(Br)c2)=N1 | 200 | Cell survived (Trypanosoma cruzi [2]): 5 days
N/C(S)=N/N=C/c1ccc(-c2ccc(Cl)cc2)o1 | 300 | Cell survived (Trypanosoma cruzi [3]): 15 days
NC(=S)N1CCC(c2ccc(Cl)c(Cl)c2)=N1 | 60 | Cell survived (Trypanosoma cruzi [2]): >41 days
C/C(=N\N=C(\N)S)c1cccc(C(F)(F)F)c1 | 170 | Cell survived (Trypanosoma cruzi [2]): 15 days
CC1CN(C(=N)S)N=C1c1cccc(Br)c1 (stereo not drawn) | – | Cell survived (Trypanosoma cruzi [2]): >22 days
CC/C(=N\N=C(\N)S)c1ccccc1 | > 10000 | –
CC/C(=N\N=C(/S)NC)c1cccc(Br)c1 | > 10000 | –
C/C(=N\N=C(\N)S)c1cccc(Br)c1 | – | Cell survived (Trypanosoma cruzi [2]): 22 days
C/C(=N\N=C(\N)S)c1cc(C(F)(F)F)cc(C(F)(F)F)c1 | 60 | Cell survived (Trypanosoma cruzi [2]): 7 days
C/C(=N\N=C(\N)S)c1ccc(Br)s1 | 3800 | –
C/C(=N\N=C(\N)S)c1ccc(Cl)s1 | 1900 | –
NC(=S)N1CCC(c2cccc(Cl)c2)=N1 | 270 | Cell survived (Trypanosoma cruzi [2]): 5 days
CC1CN(C(=N)S)N=C1c1cccc(Cl)c1 (stereo not drawn) | 230 | Cell survived (Trypanosoma cruzi [2]): >41 days
S=C(Nc1cccc(Cl)c1)N1CCC(c2cccc(Br)c2)=N1 | 1000 | Cell survived (Trypanosoma cruzi [2]): 5 days
C/C(=N\N=C(\N)S)c1ccc(Cl)c(Cl)c1 | 50 | Cell survived (Trypanosoma cruzi [2]): >41 days
N=C(S)N/N=C/c1cc(C(F)(F)F)cc(C(F)(F)F)c1 | 320 | –

Compound | IC50 (Cruzipain) [nM] | other results
C/C(=N\N=C(\N)S)c1ccccc1Br | 3900 | –
CC/C(=N\N=C(\N)S)c1cccc(Cl)c1 | 220 | Cell survived (Trypanosoma cruzi [1]): 22 days
COc1ccc2ccccc2c1/C=N/N=C(/N)S | 560 | Cell survived (Trypanosoma cruzi [1]): 5 days
CC1CN(C(=N)S)N=C1c1cccc(C(F)(F)F)c1 (stereo not drawn) | 40 | Cell survived (Trypanosoma cruzi [2]): >41 days
C/C(=N\N=C(\N)S)c1ccc(N2CCOCC2)cc1 | > 10000 | –
CC/C(=N\N=C(/S)NC(C)C)c1cccc(Br)c1 | > 10000 | –
CC/C(=N\N=C(\N)S)c1ccc(OC)cc1 | > 10000 | –
CC1CN(C(=N)S)N=C1c1ccc(Cl)c(Cl)c1 (stereo not drawn) | 70 | Cell survived (Trypanosoma cruzi [2]): 15 days
N=C(S)N1CCC(c2cccc(C(F)(F)F)c2)=N1 | 80 | Cell survived (Trypanosoma cruzi [2]): 5 days
CC/C(=N\N=C(/S)NCCN1CCNCC1)c1cccc(Br)c1 | > 10000 | –
N/C(S)=N/N=C/c1cccc(Br)c1 | 1300 | Cell survived (Trypanosoma cruzi [2]): 8 days
CC/C(=N\N=C(\N)S)c1ccc(Cl)c(Cl)c1 | 20 | Cell survived (Trypanosoma cruzi [2]): 9 days
CC/C(=N\N=C(\N)S)c1cccc(C(F)(F)F)c1 | 50 | Cell survived (Trypanosoma cruzi [1]): >41 days
CC/C(=N\N=C(\N)S)c1cc(C(F)(F)F)cc(C(F)(F)F)c1 | 20 | Cell survived (Trypanosoma cruzi [2]): 20 days
COc1ccccc1-c1ccc(/C=N/N=C(/N)S)o1 | 280 | Cell survived (Trypanosoma cruzi [3]): 8 days
CC/C(=N\N=C(/S)Nc1ccc(C(F)(F)F)cc1)c1cccc(Br)c1 (stereo in doubt) | > 10000 | –
CC/C(=N\N=C(/S)Nc1ccc(C(F)(F)F)cc1)c1cccc(Br)c1 (stereo in doubt; 5c) | 1600 | Cell survived (Trypanosoma cruzi [2]): 5 days

Second part, led by results:

IC50 (Cruzipain) [nM] | Compound | other results
> 10000 | COc1ccc(/C=N/NC(N)=S)cc1O | –
> 10000 | NC(=O)N/N=C/c1ccc(-c2ccc(Cl)cc2)o1 | –
> 10000 | FC(F)(F)c1ccc(NC(=S)N2CCC(c3cccc(Br)c3)=N2)cc1 | –
> 10000 | CC/N=C(\S)N1CCC(c2cccc(Br)c2)=N1 | –
> 10000 | C/C(=N\NC(N)=O)c1cccc(Cl)c1 | –
> 10000 | CC/C(=N\N=C(/S)Nc1ccccc1)c1cccc(Br)c1 | –
> 10000 | S=C(NCc1ccco1)N1CCC(c2cccc(Br)c2)=N1 | –
140 | N/C(S)=N/N=C/c1ccc(-c2cccc(Cl)c2)o1 | –
> 10000 | CN(C)c1ccc(/C=N/N=C(/N)S)c2ccccc12 | –
> 10000 | C/C(=N\NC(N)=O)c1cccc(C(F)(F)F)c1 | –
460 | N/C(S)=N/N=C/c1ccc(Cl)c(Cl)c1 | –
560 | N/C(S)=N/N=C/c1cc(Cl)cc(Cl)c1 | –
> 10000 | C/C(=N\NC(N)=O)c1ccc(Cl)c(Cl)c1 | –
> 10000 | CC/C(=N\NC(N)=O)c1cccc(C(F)(F)F)c1 | –
> 10000 | CC/C(=N\NC(N)=O)c1cccc(Cl)c1 | –
> 10000 | NC(=O)N/N=C/c1ccc(-c2cccc(Cl)c2)o1 | –
> 10000 | CC/C(=N\N=C(\N)S)c1ccc2cc(OC)ccc2c1 | –
> 10000 | CC/C(=N\NC(N)=O)c1cc(C(F)(F)F)cc(C(F)(F)F)c1 | –
> 10000 | CC/C(=N\N=C(\N)S)c1ccc(Br)cc1 | –
280 | NC(=S)N/N=C/c1ccc(-c2ccc(Br)cc2)o1 | –
> 10000 | C/C(=N\N=C(\N)S)c1ccccc1Cl | –
> 10000 | CC/C(=N\N=C(\N)S)c1ccc(Cl)cc1Cl | –

IC50 (Cruzipain) [nM] | Compound | other results
> 10000 | N=C(S)N/N=C/c1ccccc1C(F)(F)F | –
> 10000 | C/C(=N\NC(N)=O)c1cccc(Br)c1 | –
1700 | FC(F)(F)c1cccc(NC(=S)N2CCC(c3cccc(Cl)c3)=N2)c1 | –
> 10000 | CCC(NNC(N)=S)c1cccc(Br)c1 (stereo not drawn) | –
480 | N=C(S)N/N=C/c1cccc(C(F)(F)F)c1 | –
> 10000 | CC/C(=N\N=C(/S)NCc1ccco1)c1cccc(Br)c1 | –
> 10000 | S=C(Nc1ccccc1)N1CCC(c2cccc(Br)c2)=N1 | –
> 10000 | CC/N=C(\S)N/N=C(\CC)c1cccc(Br)c1 | –
> 10000 | C/N=C(\S)N1CCC(c2cccc(Br)c2)=N1 | –
> 10000 | N/C(S)=N/N=C/c1cc(C#Cc2ccccc2)cs1 | –
1400 | CCCCCCNC(=S)N1CCC(c2cccc(Br)c2)=N1 | –
> 10000 | CC/C(=N\NC(N)=O)c1ccc(Cl)c(Cl)c1 | –
> 10000 | CC/C(=N\NC(N)=O)c1cccc(Br)c1 | –
7000 | Cn1nc(C(F)(F)F)cc1-c1ccc(/C=N/N=C(/N)S)s1 | –
> 10000 | S=C(NCCN1CCOCC1)N1CCC(c2cccc(Br)c2)=N1 | –
> 10000 | NC(=O)N/N=C/c1ccc(-c2ccc(Br)cc2)o1 | –
> 10000 | CC/C(=N\N=C(\N)S)c1cccc(F)c1 | –
> 10000 | COc1cccc(/C(C)=N/N=C(/N)S)c1 | –
> 10000 | CC(C)/N=C(\S)N1CCC(c2cccc(Br)c2)=N1 | –
> 10000 | CC/C(=N\N=C(\N)S)c1ccc(Cl)cc1 | –
> 10000 | N/C(S)=N/N=C/c1cccc(Cl)c1Cl | –
2800 | N/C(S)=N/N=C/c1cccn1S(=O)(=O)c1ccccc1 | –
